Experimental data as given in article PMC13435124 (The FASEB Journal, 2026).
Where a name gives a salt, the structure may show the parent alone.

Test system: Nrf2 activation in KeratinoSens cells
Test: KeratinoSens reporter gene assay
Type: cell-based
Conditions: 6 h
In short: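 KeratinoSens ARE-luciferase cells (passage ≤22) plated at 1.0 × 10^4 per well in triplicate; after 24 h switched to DMEM with 1% FBS, no geneticin. Wortmannin 500 nM added 1 h before test compound at 250 μM; DMF 50 μM as positive control; DMSO ≤0.1%. After 6 h, Alamar Blue (4 h, 37°C), then luciferase read as fold over DMSO. Three independent experiments in triplicate.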

COC(=O)/C=C/C(=O)OC [DMF, Dimethyl fumarate]
Nrf2 activation (luciferase induction) (Iso 250 μM, DMF 50 μM): induced Nrf2 activation

COC[C@H]1OC(=O)c2coc3c2[C@@]1(C)C1=C(C3=O)[C@@H]2CCC(=O)[C@@]2(C)C[C@H]1OC(C)=O [Wortmannin]
effect on Iso-induced Nrf2 activation (Wortmannin 500 nM added 1 h before Iso 250 μM): partially inhibited
